STAT3 act-1: STAT3 signaling activation; U3A cells, IL-6 STAT3-luciferase reporter, luminescence; 100% = signal with IL-6 EC80 alone; activation (% of control), % at 5.6 µM; 190,000 compounds, 0.91% hits;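 active = activation above the screen-wide mean of compound activation plus 3 SD, cut at about 130% in these data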;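 also: 0% = background luminescence of wells with medium and substrate only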
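system = STAT3-luciferase reporter U3A cells | reagent = IL-6 stimulus at 33 ng/mL final | timing = 1 h compound pre-exposure, 6 h IL-6 stimulation, 37 °C | measured by = luminescence | evaluation = % activation versus median of IL-6-stimulated wells | control set = IL-6-only wells as 100% reference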
thrombin 1536: blocks human thrombin protease activity. P00734. alpha-thrombin, Boc-VPR-AMC fluorogenic substrate cleavage. inhibition, % at 5 µM. 220,000 compounds, 0.26% hits. AID 1046;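 active = inhibition at or above 40%; inactive = inhibition below 40%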;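 also: 0% = enzyme with no compound and 100% = wells without enzyme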
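Material: Human alpha-thrombin protein | Buffer or medium: pH 7.5 Tris-saline with Tween 20 | Reagent: Boc-VPR-AMC substrate, 15 µM final | Schedule: Reaction at ambient temperature | Detection: AMC fluorescence at 355 nm excitation and 460 nm emission | Evaluation: Percent inhibition scaled between no-compound controls and no-enzyme blanks | Controls: no-compound enzyme wells and no-enzyme blanks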
FXIa inh 1536: factor XIa (human) inhibition; P03951; purified FXIa, Boc-Glu-Ala-Arg-AMC fluorogenic substrate; inhibition, % at 5 µM; 220,000 compounds, 0.14% hits;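 active = inhibition of at least 40%; inactive = inhibition below 40%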;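 also: fluorescence of freed AMC excited at 355 nm; 0% = enzyme without compound and 100% = no enzyme blank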
AHR activator: activators of human aryl hydrocarbon receptor | P35869 | AHR-responsive luciferase reporter cells, luminescence | activation, % at 5 µM | 320,000 compounds, 2.5% hits | AID 2796; in the data active = activation above about 47%;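 also: 0% = vehicle wells and 100% = reference agonist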
KLK5 inh: blocks human kallikrein 5 protease activity | recombinant hK5, fluorogenic AMC substrate cleavage | inhibition, % at 5 µM | AID 873 | 210,000 compounds, 0.59% hits | Q9Y337;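 active = inhibition of 40% or more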;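 also: 0% = enzyme controls without compound and 100% = no-enzyme blanks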
FXIIa inh: blocks human coagulation factor XIIa protease activity. 220,000 compounds, 0.3% hits. purified FXIIa, Boc-QGR-AMC fluorogenic substrate, 2 h. inhibition, % at 5 µM. P00748. AID 800; in the data active = inhibition above about 40%;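 also: 0% = enzyme with no compound and 100% = blank without enzyme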
STAT3 act-2: confirmation of STAT3 signaling activators; 1,200 compounds, 64% hits; U3A STAT3-luciferase reporter, IL-6 potentiation, luminescence; U3A cells lack STAT1; 100 means same as IL-6 alone; shares compounds with STAT3 act-1; potentiation (% of control), % at 5.7 µM;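 active = percent activation of the STAT3 luciferase reporter above a set limit taken from the earlier primary screen, cut at about 130% in these data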;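 also: 0% = background signal of medium plus substrate and 100% = median of IL-6 with DMSO wells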
NFkB act STAT3ct: NF-kappaB activation in STAT3 activator counter-screen; shares compounds with STAT3 act-1; human cells, NF-kappaB reporter activation; activation (% of control), % at 5.7 µM; 1,200 compounds, 11% hits; AID 1309; in the data active = activation above about 120%;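 also: reporter induced by TNF-alpha stimulation; 100% = median of stimulated DMSO wells and 0% = no signal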
STAT1 act STAT3c: STAT1 activation in STAT3 activator counter-screen | activation (% of control), % at 5.7 µM | shares compounds with STAT3 act-1 | 1,200 compounds, 13% hits | NIH 3T3 STAT1-luciferase reporter, IFN-gamma, luminescence | AID 1318;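 active = activation above the solvent-only control well mean plus 3 SD, set per screening run, cut at about 120% in these data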;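 also: 100% = IFN-gamma with DMSO median signal so 100% means no change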
* hit, by the source's call; . = no result shown. Rows were chosen to be rich in hits. Some 3.5% of all compounds tested hit in one or more screens of this group.

SMILES	STAT3 act-1	thrombin 1536	FXIa inh 1536	AHR activator	KLK5 inh	FXIIa inh	STAT3 act-2	NFkB act STAT3ct	STAT1 act STAT3c
Cc1cc(/C=C(/C#N)c2cccc(F)c2)c(C)n1-c1cccnc1	121	2	8	26	6	14	.	.	.
CCc1ccc(OCC(=O)N/N=C2\CC(=O)c3ccccc32)cc1	146*	0	1	62*	-19	7	128	110	117
Cn1c(O)c(C2=c3ccccc3=NC2=O)[nH]c1=S	142*	-4	10	61*	-7	7	155*	103	93
O=C(Nc1ccc(F)cc1F)c1cc(Cl)sc1Cl	.	.	.	0	.	.	.	.	.
COc1cccc(NC(=O)c2cc(C(=O)Nc3cccc(OC)c3)n(C)n2)c1	84	2	2	-1	-3	14	.	.	.
NC(=O)C1CNc2ccccc2O1 (stereo unspecified)	156*	-8	-6	37	-2	2	148*	105	100
Cc1cc(NC(=O)CSc2nc3c([nH]c4ccccc43)c(=O)n2-c2cccc(C(F)(F)F)c2)no1	148*	-3	4	.	-7	-7	138*	105	85
CNc1nc(-c2c[nH]c3ccccc23)cs1	161*	-8	3	47	-25	-3	152*	100	95
O=C(O)C1Cc2[nH]cnc2C(c2ccccc2O)N1 (stereo unspecified)	143*	-5	1	29	-26	0	172*	103	115
Cc1nn2c(-c3ccccc3)nnc2c2ccccc12	170*	0	-1	37	-10	18	143*	117	115
COc1ccc(C(=O)N/N=C/c2cccc3cccnc23)cc1	82	0	9	4	-157	8	.	.	.
CC(C)CNS(=O)(=O)c1ccc(CCC(=O)NCc2ccco2)cc1	104	-1	-9	3	4	-6	.	.	.
COc1cc(/C=N/Nc2nc3ccccc3[nH]2)cc(Br)c1OCC(=O)N(C)C	88	2	0	32	2	9	.	.	.
CCOC(=O)CC1C(=O)NCCN1C(=O)c1cc2c(=O)n3cccc(C)c3nc2s1 (stereo unspecified)	164*	-14	-12	12	-23	-12	139*	105	99
Cc1ccc(Sc2cnn(-c3ccccc3)c(=O)c2Cl)cc1	142*	1	0	61*	8	6	133*	104	98
O=C(NNS(=O)(=O)c1ccc(Cl)cc1)c1cc(-c2ccccc2)nc2ccccc12	100	-9	-2	16	-17	7	.	.	.
CCC(C)C(=O)Nc1nc(C)c(-c2csc(Nc3ccc(Cl)cc3)n2)s1 (stereo unspecified)	139*	-1	2	51*	-12	12	118	102	100
COC(=O)c1[nH]c2ccc(F)cc2c1NS(=O)(=O)c1ccc(OC)cc1OC	143*	-7	-6	15	-2	-11	132	103	100
CC(C)CC(C(=O)N1CCOCC1)N1Cc2ccccc2C1=O (stereo unspecified)	98	-6	-1	-2	-10	11	.	.	.
CN1COc2ccc3ccccc3c2C1	117	0	0	26	-18	3	.	.	.
Oc1ccc2ccccc2c1/C=N/Nc1ccccc1	151*	1	0	54*	-4	5	150*	110	82
CC(C)CCNC(=O)c1onc(CSc2ccccn2)c1C(=O)NCCC(C)C	.	.	.	-1	.	.	.	.	.
Cc1ccc(-n2nc(C)c3c(-c4cccs4)c(C#N)c(N)nc32)cc1	144*	0	-8	36	3	0	124	99	103
COc1ccc(S(=O)(=O)N2CCOCC2)cc1NC(=O)COC(=O)c1ccc([N+](=O)[O-])s1	.	.	.	0	.	.	.	.	.

Compound activity: PubChem, several laboratories
